An excerpt weighted towards active compounds, which were near 3.7% of everything screened.
NPY Y1 blocker – NPY-Y1 receptor antagonists, primary screen, cell-based; HEK293-CNG Y1 cells, membrane potential fluorescence; NPY at EC95, then isoproterenol; inhibition, % at 3.6 µM; 200,000 tested, 1% active;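 active = inhibition above the campaign mean inhibition of all tested compounds plus 3 SD, cut at about 20% in these data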;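 also: 0% = DMSO wells given NPY plus isoproterenol and 100% = isoproterenol alone without NPY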
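Material: HEK293 Y1/CNG channel cell line; also added: NPY (25 nM), isoproterenol (1 µM), Ro 20-1724 (25 µM); doses: one concentration, 3.6 µM, in 0.4% DMSO; schedule: compound incubation 1 h at room temperature, readout 45 min post-stimulation; technique: membrane potential fluorescence; measure: fluorescence ratio normalized to % inhibition between controls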
NPY Y2 blocker – NPY-Y2 receptor antagonists, primary screen, cell-based. Neuropeptide Y receptor type 2 (Homo sapiens), P49146. NPY-Y2 expressing cells, antagonist mode. inhibition, % at 2.7 µM. 140,000 tested, 0.99% active; in the data active = inhibition above about 17%;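 also: 0% = vehicle with agonist challenge and 100% = reference antagonist with challenge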
NPY1 pot ag – NPY-Y1 receptor potentiators or agonists, primary screen, cell-based; NPY-Y1 expressing cells, potentiator/agonist activation; AID 1304, 2008; Neuropeptide Y receptor type 1 (Homo sapiens), P25929; activation, % at 3.6 µM; 220,000 tested, 0.37% active; in the data active = activation above about 33%, passing the limit was not always enough;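 also: cells stimulated with NPY at EC10 then isoproterenol at EC100; 0% = low agonist plus stimulus and 100% = saturating agonist plus stimulus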
KCC2 mod – KCC2 cotransporter modulators, thallium flux, primary screen, cell-based, HEK293 KCC2, FluoZin-2 fluorescence, MLSMR; Solute carrier family 12 member 5 (Homo sapiens), Q9H2X9; KCC2 cells, thallium flux FluoZin-2 fluorescence; B-score of Tl+ flux slope (higher = more flux/activation; lower = inhibition) at 10 µM; 190,000 tested, 2.2% active; AID 1456, 2008;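 active = thallium flux slope and its plate-corrected score both differing from the plate sample mean at a set confidence after two filtering rounds, in either direction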;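 also: slope of fluorescence scaled to starting intensity during 10 to 20 s after thallium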
NPY-Y2 PAM-ag – NPY-Y2 potentiators or agonists, primary screen, cell-based. Neuropeptide Y receptor type 2 (Homo sapiens), P49146. cells expressing NPY-Y2, potentiator/agonist read-out. activation, % at 3.6 µM. 220,000 tested, 0.45% active. AID 1359, 2008; in the data active = activation above about 27%;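 also: cells stimulated with NPY near EC25 plus isoproterenol at EC100; 0% = vehicle plus submaximal agonist and 100% = vehicle plus saturating agonist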
Furin inhibitor – human furin inhibitors, primary screen, biochemical, fluorescence intensity | P09958 | purified furin, fluorogenic substrate cleavage | inhibition, % at 20 µM or 30 µM | 220,000 tested, 0.061% active; in the data active = inhibition above about 25%
Target sequence (P09958 108-714 limits assumed): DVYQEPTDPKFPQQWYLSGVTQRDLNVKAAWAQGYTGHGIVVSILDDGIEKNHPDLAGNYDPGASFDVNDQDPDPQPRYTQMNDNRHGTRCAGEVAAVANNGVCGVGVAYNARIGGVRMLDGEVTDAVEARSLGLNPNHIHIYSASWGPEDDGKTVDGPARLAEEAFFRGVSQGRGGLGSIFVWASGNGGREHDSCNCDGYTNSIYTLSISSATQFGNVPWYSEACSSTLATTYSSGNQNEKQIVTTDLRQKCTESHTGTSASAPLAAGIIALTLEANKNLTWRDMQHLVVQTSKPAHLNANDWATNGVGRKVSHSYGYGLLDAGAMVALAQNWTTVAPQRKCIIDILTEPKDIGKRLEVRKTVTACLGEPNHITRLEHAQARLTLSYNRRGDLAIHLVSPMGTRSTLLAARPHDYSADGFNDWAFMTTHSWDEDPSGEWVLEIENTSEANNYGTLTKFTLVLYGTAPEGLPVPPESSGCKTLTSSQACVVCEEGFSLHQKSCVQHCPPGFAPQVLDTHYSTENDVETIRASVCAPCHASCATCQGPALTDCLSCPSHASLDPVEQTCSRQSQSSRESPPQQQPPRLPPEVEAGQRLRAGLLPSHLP
NPY-Y2 pot conf – NPY-Y2 potentiators or agonists, confirmation, cell-based. shares compounds with NPY-Y2 PAM-ag. cell-based NPY-Y2 potentiator/agonist assay. activation, % at 3.6 µM. 450 tested, 20% active. AID 1539, 2009; in the data active = activation above about 33%
NPY-Y1 potentiator – NPY-Y1 potentiators or agonists, counter-screen for NPY-Y2 potentiator project, cell-based, fluorescence. shares compounds with NPY-Y2 PAM-ag. Y1 HEK293-CNG cells, membrane potential fluorescence. activation, % at 3.6 µM. 450 tested, 20% active; in the data active = activation above about 45%;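 also: cells stimulated with submaximal NPY then isoproterenol with phosphodiesterase inhibitor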
NPY-Y1 agonist 2 – NPY-Y1 direct agonists, selectivity assay for NPY-Y2 potentiator project, cell-based, fluorescence; shares compounds with NPY-Y2 PAM-ag; activation, % at 3.6 µM; 450 tested, 37% active; HEK293 Y1-CNGC, membrane potential fluorescence, agonism;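 active = activation above the mean of DMSO-only control wells plus 3 SD, cut at about 18% in these data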;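 also: cells stimulated with 1 µM isoproterenol plus the PDE inhibitor Ro 20-1724; 0% = isoproterenol with DMSO and no NPY and 100% = 40 nM NPY; Y1 agonists lower the membrane potential dye signal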
CNGC inh – CNGC cAMP sensor activity inhibitors, counter-screen for NPY-Y2 potentiator project, cell-based, HEK293-CNG parental, membrane potential fluorescence; isoproterenol cAMP; AID 1703, 2009; 450 tested, 32% active; shares compounds with NPY-Y2 PAM-ag; inhibition, % at 3.6 µM;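 active = inhibition above the control-well mean plus 3 SD of those wells, cut at about 22% in these data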;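 also: 0% = DMSO with isoproterenol and 100% = DMSO without isoproterenol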
NPY-Y2 ag 2 – NPY-Y2 direct agonists, counter-screen for NPY-Y2 potentiator project, cell-based, fluorescence. shares compounds with NPY-Y2 PAM-ag. HEK293 Y2/CNGC cells, membrane potential fluorescence, agonist mode. activation, % at 3.6 µM. 450 tested, 56% active. AID 1710, 2009;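 active = activation above the mean of solvent-only control wells plus 3 SD, cut at about 10% in these data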;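 also: cells stimulated by isoproterenol with no NPY added so direct agonism is tested; 0% = DMSO with isoproterenol alone and 100% = NPY at EC100 plus isoproterenol; agonism lowers probe fluorescence through less cAMP and CNG channel opening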
Active calls of the source: *; nt = no result shown.

SMILES	NPY Y1 blocker	NPY Y2 blocker	NPY1 pot ag	KCC2 mod	NPY-Y2 PAM-ag	Furin inhibitor	NPY-Y2 pot conf	NPY-Y1 potentiator	NPY-Y1 agonist 2	CNGC inh	NPY-Y2 ag 2
Cn1c(=O)c([N+](=O)[O-])c(NCc2ccc3c(c2)OCO3)c2ccccc21	nt	nt	3.3	-1.95	98.7*	-11.4	-15.3	-29.0	-23.8	-8.6	-10.0
O=c1[nH]c(/C=C\c2cccnc2)c([N+](=O)[O-])c(=O)[nH]1	-11.6	nt	26.2	nt	36.5*	-5.2	24.8	37.1	39.0*	26.6*	31.4*
CCC(=O)NC(=S)Nc1cccc(NC(=O)c2ccccc2)c1	1.1	nt	13.0	1.4	5.2	-10.1	nt	nt	nt	nt	nt
COc1ccc(C)cc1NC(=O)c1ccccc1NS(=O)(=O)c1ccc(Cl)s1	7.2	nt	-2.1	-3.59*	57.5*	-20.4	-6.3	-46.4	-30.4	-23.1	-10.9
COc1ccc(-n2c(C)cc(C(=O)COC(=O)Cn3cnc4ccccc43)c2C)cc1	-5.2	0.9	26.1	nt	37.7*	-19.5	-4.3	-41.7	-18.4	-8.2	0.3
CCC(=O)NC(=S)Nc1ccc(-c2nc3ccc(C)cc3s2)cc1	-5.8	2.2	20.3	2.48	5.9	-19.6	nt	nt	nt	nt	nt
O=c1c2cc(N3CCOCC3)ccc2[nH]c(=S)n1CCCN1CCCC1	-2.8	1.1	-24.9	0.502	-25.3	-19.3	nt	nt	nt	nt	nt
Cc1cc(C)nc(CCNC(=O)c2cc(COc3c(F)cccc3F)on2)n1	4.0	nt	7.3	nt	-4.2	-20.4	nt	nt	nt	nt	nt
CCOC(=O)C/C(C)=N/NC(=O)C1CC1(c1ccccc1)c1ccccc1 (stereo unspecified)	3.1	-0.9	-10.2	0.00533	-1.0	-22.5	nt	nt	nt	nt	nt
CCNC(=O)C12CCC(C)(C(=O)O1)C2(C)C (stereo unspecified)	4.3	nt	-2.2	0.637	-2.9	-23.0	nt	nt	nt	nt	nt
Cc1ccc2nc(N(CCCN(C)C)C(=O)c3sc4ccccc4c3Cl)sc2c1	14.4	12.9	-41.9	0.744	-17.2	-15.9	nt	nt	nt	nt	nt
Cc1ccc2sc(N(CCCN(C)C)C(=O)c3ccc(Br)s3)nc2c1C	16.8	nt	29.0	0.408	52.2*	-3.7	69.3*	77.7*	84.0*	62.4*	64.7*
CC(NS(=O)(=O)c1ccc(Br)cc1)C(=O)NCCc1ccccc1 (stereo unspecified)	-0.1	1.9	-8.9	-1.57	-5.9	-12.9	nt	nt	nt	nt	nt
Cc1cc(CN(C)C(=O)c2cc(COc3ccc4ncccc4c3)on2)on1	-3.5	nt	-7.8	-2.25	37.9*	-31.3	-6.0	-44.0	-28.4	-12.2	-11.1
Cc1ccc(CSCCNS(=O)(=O)c2ccccc2)cc1	7.2	1.2	-27.7	-0.756	-0.3	-21.7	nt	nt	nt	nt	nt
O=C(CSc1nc2c(c(=O)n1-c1ccccc1)SCC2)N1CCOCC1	-0.8	1.6	-13.4	-0.0322	-13.5	-14.2	nt	nt	nt	nt	nt
CN(C)S(=O)(=O)Oc1cccc(C(=O)Nc2ccc(Cl)cc2)c1	-8.9	1.7	40.2	-1.2	48.1*	-12.1	-3.9	-36.4	-21.4	-11.6	-7.0
Cc1ccc(CSCCNC(=O)CSCc2ccc([N+](=O)[O-])cc2)cc1	8.8	5.0	-20.5	nt	-10.2	-39.7	nt	nt	nt	nt	nt
COCc1[nH]nc2c1C(c1ccccc1Cl)C(C#N)=C(N)O2 (stereo unspecified)	-3.2	-1.3	15.8	nt	-9.9	-3.7	nt	nt	nt	nt	nt
COc1ccc(NS(=O)(=O)c2ccc(NC(=O)c3ccc(CN4CCOCC4)cc3)cc2)cc1	6.3	nt	-3.6	-0.645	24.1*	-22.1	-7.7	-49.9	-31.1	-7.7	-5.3
O=S(=O)(c1cccc(NC(=S)N2CCN(c3cccc(Cl)c3)CC2)c1)C(F)F	-4.5	-2.5	7.5	0.601	30.5*	-15.5	10.4	-1.4	6.6	12.8	16.7*
O=C(COC(=O)CCC(=O)c1ccc(Cl)cc1)NCCc1ccccc1	10.0	nt	0.7	-1.16	-18.7	-11.5	nt	nt	nt	nt	nt
COc1ccc(CNC(=O)C2=C(C)C(=O)OC23CCC(C)CC3)cc1 (stereo unspecified)	0.3	-3.0	-3.3	-2.15	-12.1	-4.4	nt	nt	nt	nt	nt
O=C(O)CC1(CC(=O)Nc2ccccc2N2CCOCC2)CCCC1	nt	nt	23.6	-0.869	59.1*	-10.0	-3.7	-7.6	-4.1	-5.0	-4.8
CC1(C)C=C(c2ccc(O)cc2)CC(C)(C)N1	-1.5	-0.4	22.6	nt	35.6*	-11.3	0.5	-0.7	-11.3	1.8	6.3
SMILES	NPY Y1 blocker	NPY Y2 blocker	NPY1 pot ag	KCC2 mod	NPY-Y2 PAM-ag	Furin inhibitor	NPY-Y2 pot conf	NPY-Y1 potentiator	NPY-Y1 agonist 2	CNGC inh	NPY-Y2 ag 2
CC(C)NC[C@@H](O)c1ccc(O)c(O)c1	-4.7	2.8	63.4	-1.32	52.5*	-13.2	54.1*	51.0*	72.7*	57.4*	53.6*
C=C(C)CN(CC)C(=O)CC1C(=O)NCCN1CC(C)(C)C (stereo unspecified)	nt	nt	16.9	-0.0936	51.1*	-9.5	1.3	10.7	-0.5	1.8	6.4
CC(Oc1cc(Cl)ccc1Cl)C(=O)N/N=C\c1ccnn1C (stereo unspecified)	-2.9	2.4	-0.6	-0.893	27.4*	-4.5	-2.9	-4.6	-2.1	-4.1	6.2
O=C(c1ccccc1)c1c2c(cc3sc4ccccc4[n+]13)-c1cccc3cccc-2c13	-7.3	3.9	35.1	-1.39	40.5*	15.8	50.6*	59.8*	53.6*	55.6*	60.2*
COC(=O)C1=C(C)NC(=S)NC1c1ccc(-c2cc(Cl)ccc2Cl)o1 (stereo unspecified)	nt	nt	4.3	-0.238	-10.0	-11.8	nt	nt	nt	nt	nt
C[N+](C)(C)CCN1C(=O)CSC1=O	nt	nt	26.9	0.451	82.5*	-2.6	-3.2	-1.4	-1.6	0.8	1.9
CCCOc1ccc(C(=O)O/N=C(\CC)c2ccc(C)cc2)cc1	0.7	10.0	-4.4	-0.37	-10.5	-1.9	nt	nt	nt	nt	nt
Fc1ccc2c(c1)/C(=N/Nc1ccccn1)CCS2	1.3	nt	-4.2	-0.508	30.3*	-0.5	9.8	16.1	26.9*	16.6	21.9*
N#Cc1c2ccccc2nc2ccccc12	nt	nt	4.4	nt	-3.4	-13.5	nt	nt	nt	nt	nt

Screening data as filed in PubChem BioAssay.
